Square brackets hold non-standard residues; d marks the D form. Peptide text beside a SMILES is read from it. * marks the point of attachment. Succinyl(4-O-cholesteryl) = CC(C)CCC[C@@H](C)[C@H]1CC[C@H]2[C@@H]3CC=C4C[C@@H](OC(=O)CCC(=O)*)CC[C@]4(C)[C@H]3CC[C@]12C; Sta = CC(C)C[C@H](N)[C@@H](O)CC(=O)O Some results are limits rather than exact numbers.

Assay [1] addresses T1, BACE1 (Homo sapiens, UniProt P56817). Put plainly: Cell-based Aβ lowering IC50 assay. Summed up:
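Test compounds, free or Brain Shuttle-coupled, added in serial dilutions to HEK293 cells stably expressing wild-type human APP695, grown in Iscove's medium with 10% FBS to ~80% confluency. Construct dilution buffers served as control. Overnight at 37 °C, 5% CO2. Supernatant Aβ40 read by AlphaLISA: acceptor beads 1 h, then streptavidin donor beads 30 min, both at RT; emission at 615 nm. Compared with vehicle-treated cells; mean ± SEM.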

The subject of the next assay is plasma Aβ. Put plainly: Plasma Aβ40 after single i.v. dose in mice. The assay is classed as in vivo, C57BL/6 J mice. The conditions noted are these: 5 h post dose. Summed up: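 Nine-week-old female mice received one i.v. injection of test compound at 0.003–3 mg/kg, with the buffer alone as vehicle control; three animals per group. Under anaesthesia, blood was collected into EDTA tubes, spun 8 min at 1600 × g, and plasma diluted 1:10 in 0.2% diethanolamine before solid-phase extraction.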

Assay [2] relates to Aβ production in human stem-cell derived neurons. Kind of assay: Human neural stem cell-based Aβ40 inhibition assay. The settings on record: 48 h incubation. Put shortly:
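Neurons differentiated from SB-AD3 human iPSCs (healthy adult donor fibroblasts) via embryoid bodies and dual SMAD inhibition. Doses 0.128–10,000 nM (three independent differentiations) or 0.001024–80 nM (one differentiation), two technical replicates per dose. Vehicle was histidine/NaCl/1.3 mM hydroxypropyl-β-cyclodextrin for peptides and DMSO for small molecules. Aβ40 read by AlphaLISA at 615 nm, compared with vehicle-treated cells; means ± SEM.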

Assay [3] concerns the target T1, BACE1. Kind of assay: SPR binding assay on immobilized BACE1. Summed up:
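SPR at 18 °C in the immobilization buffer. Peptide titrations used 2-fold dilution steps, run either as single-cycle kinetics (5 concentrations) or multi-cycle kinetics (10 concentrations). Two protein surfaces and an activated/deactivated CM5 reference surface were measured in parallel on one sensor.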

The next assay has as its target T2, BACE2 (Homo sapiens, UniProt Q9Y5Z0).
T2 sequence (Q9Y5Z0 20-465): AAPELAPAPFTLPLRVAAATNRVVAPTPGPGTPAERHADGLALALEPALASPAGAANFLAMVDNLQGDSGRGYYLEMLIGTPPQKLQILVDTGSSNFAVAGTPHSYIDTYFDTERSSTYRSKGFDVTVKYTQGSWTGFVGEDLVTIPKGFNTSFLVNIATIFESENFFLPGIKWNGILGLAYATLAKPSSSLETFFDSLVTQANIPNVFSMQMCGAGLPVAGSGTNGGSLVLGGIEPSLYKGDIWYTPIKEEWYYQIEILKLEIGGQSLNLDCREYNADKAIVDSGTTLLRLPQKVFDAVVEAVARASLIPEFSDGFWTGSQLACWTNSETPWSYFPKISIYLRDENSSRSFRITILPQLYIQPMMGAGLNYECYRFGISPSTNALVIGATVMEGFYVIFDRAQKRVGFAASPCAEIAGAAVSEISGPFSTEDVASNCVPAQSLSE
Kind of assay: SPR binding assay on immobilized BACE2. The settings on record: BACE2 surface, 18 °C, pH 4.5. Summed up:
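Binding was run at 18 °C in the same buffer, either single-cycle (5 concentrations) or multi-cycle (10 concentrations), twofold dilutions, against an activated/deactivated reference surface.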

Assay [4] has as its target Beta-secretase 1 (BACE1), C-terminal His-tagged full length. Kind of assay: SPR.
For assay [5], the target named is T3, N-terminal T7-tagged BACE2 (amino acids 20-465) (UniProt Q9Y5Z0 20-465).
T3 sequence: T2 sequence (Q9Y5Z0 20-465)
Kind of assay: SPR.

The target of assay [6] is BACE1 ectodomain mutant protein (A14-T454, K307A) (UniProt P56817 14-454, K307A). Kind of assay: crystal structure.
Sequence of BACE1 ectodomain mutant protein (A14-T454, K307A) (P56817 14-454 K307A): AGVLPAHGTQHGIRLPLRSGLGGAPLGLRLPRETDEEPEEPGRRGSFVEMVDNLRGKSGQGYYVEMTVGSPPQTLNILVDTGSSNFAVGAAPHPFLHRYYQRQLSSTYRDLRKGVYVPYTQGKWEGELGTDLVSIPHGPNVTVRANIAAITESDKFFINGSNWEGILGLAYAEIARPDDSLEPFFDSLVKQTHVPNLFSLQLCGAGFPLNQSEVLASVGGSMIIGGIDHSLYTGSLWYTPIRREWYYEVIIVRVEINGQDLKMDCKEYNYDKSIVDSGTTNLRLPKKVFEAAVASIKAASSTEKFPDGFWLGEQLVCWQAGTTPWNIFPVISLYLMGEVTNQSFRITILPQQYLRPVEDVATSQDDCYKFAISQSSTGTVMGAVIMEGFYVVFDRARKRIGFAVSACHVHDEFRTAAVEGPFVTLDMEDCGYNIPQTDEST

T1 sequence (P56817 46-501): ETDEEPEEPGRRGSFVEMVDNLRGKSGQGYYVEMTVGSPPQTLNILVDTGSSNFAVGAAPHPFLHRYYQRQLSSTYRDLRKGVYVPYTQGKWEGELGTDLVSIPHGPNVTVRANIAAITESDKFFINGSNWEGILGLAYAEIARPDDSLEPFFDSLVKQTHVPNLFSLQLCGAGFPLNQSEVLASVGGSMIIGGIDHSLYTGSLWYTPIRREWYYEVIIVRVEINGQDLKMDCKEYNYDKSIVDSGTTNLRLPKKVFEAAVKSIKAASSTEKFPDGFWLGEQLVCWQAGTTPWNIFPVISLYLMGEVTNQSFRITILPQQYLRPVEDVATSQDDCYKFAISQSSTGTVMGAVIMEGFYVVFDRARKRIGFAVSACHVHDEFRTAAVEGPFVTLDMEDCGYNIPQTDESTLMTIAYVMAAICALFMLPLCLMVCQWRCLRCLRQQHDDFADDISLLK

On to `CC[C@H](C)[C@H](NC(=O)[C@H](Cc1ccccc1)NC(=O)[C@H](Cc1ccc(O)cc1)NC(=O)[C@@H]1CCCN1C(=O)[C@H](Cc1ccc(O)cc1)NC(=O)CNC(=O)CNC(=O)CN)C(=O)N1CCC[C@H]1C(=O)N[C@H](CCCCN)C(=O)NCC(=O)N[C@H](CCCCN)C(=O)NCC(=O)N[C@@H](CCC(=O)O)C(=O)N[C@H](C(=O)N[C@@H](CC(N)=O)C(=O)N[C@@H](CC(C)C)[C@@H](O)CC(=O)N[C@H](C(=O)N[C@@H](C)C(=O)N[C@@H](CCC(=O)O)C(=O)N1CCC[C@@H]1C(=O)N[C@@H](CCCCNC(=O)CCC(=O)O[C@H]1CC[C@@]2(C)C(=CC[C@H]3[C@@H]4CC[C@H]([C@H](C)CCCC(C)C)[C@@]4(C)CC[C@@H]32)C1)C(N)=O)C(C)C)C(C)C` [Pep#14, Gly-Gly-Gly-Tyr-Pro-Tyr-Phe-Ile-Pro-DLys-Gly-DLys-Gly-Glu-Val-Asn-Sta-Val-Ala-Glu-DPro-Lys(Chol'ester’)-NH2] (H-GGGYPYFIP[dK]G[dK]GEVN[Sta]VAE[dP]K(Succinyl(4-O-cholesteryl))-NH2; N-terminus assumed), for which the “Aβ40 production inhibition in HEK293 APP cells” value at BACE1 [1] (16 h / overnight incubation) is on record as “blocked production of Aβ40”. Further, the “Plasma Aβ40 inhibition” value with plasma Aβ (0.003-3 mg/kg i.v., uncoupled peptides) is “Dose-dependent inhibition”. Further, the “Plasma Aβ level reduction” value in the assay with plasma Aβ (3 mg/kg i.v., uncoupled peptide) worked out at 51%. Also, the “Aβ production inhibition in human stem-cell derived neurons” value in assay [2] is “able to reduce the Aβ production”.
`CC(C)C[C@H](NC(=O)[C@H](CC(N)=O)NC(=O)[C@@H](NC(=O)[C@@H](N)CCC(=O)O)C(C)C)[C@@H](O)CC(=O)N[C@H](C(=O)N[C@@H](C)C(=O)N[C@@H](CCC(=O)O)C(=O)N1CCC[C@@H]1C(N)=O)C(C)C` [Pep#1, Glu-Val-Asn-Sta-Val-Ala-Glu-DPro-NH2] (H-EVN[Sta]VAE[dP]-NH2; N-terminus assumed): the IC50 against BACE1 [1] is > 40 µM. For the same molecule, the kon is 2.5–4.0·10^3 1/Ms at BACE1 [3] (BACE1 surface, 18 °C, pH 4.5) and 2.7–3.1·10^3 1/Ms at BACE2. Further, the “Selectivity for BACE1” value on BACE1 [3] (ratio KD(BACE2)/KD(BACE1)) is > 280.
As for Ac-YPYFLPISAK-NH2 [Pep#6], the dissociation constant Kd in assay [4] amounted to 25 µM; in assay [5], 66 µM.
On to Ac-ALYPYFLPISAK-NH2 [Pep#6a], for which the binding result in assay [6] is “binds”.

The values are drawn from publication PMC5652008 (EBioMedicine, 2017).
